Consider 13 compounds from ChEMBL document CHEMBL1156988, “Synthesis and antibacterial studies of binaphthyl-based tripeptoids. Part 1” (2010).

A value given as a limit tells only on which side of the number the result lay.

One may read the MIC as the smallest concentration in the dilution series that meets the test's criterion for growth inhibition.

For assay [1], the system named is Enterococcus faecium. Description: Antibacterial activity against vancomycin-resistant Enterococcus faecium 987 after overnight incubation.
Assay [2] has as its system Enterococcus faecium. As to the kind of experiment: Antibacterial activity against vancomycin-resistant Enterococcus faecium 243 after overnight incubation.
Assay [3] concerns Enterococcus faecium. Description: Antibacterial activity against vancomycin-resistant Enterococcus faecium 820 after overnight incubation.
In assay [4] the test system is Enterococcus faecium. Description: Antibacterial activity against vancomycin-resistant Enterococcus faecium 449 after overnight incubation.
The subject of another assay is Staphylococcus aureus. Description: Antibacterial activity against Staphylococcus aureus 6538P after overnight incubation. Format: functional. The essentials:
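Strains were grown in Luria Broth. Overnight stationary-phase cultures were diluted 1:1000 into fresh medium with twofold compound dilutions, highest typically 128 µg/ml, in 96-well plates. Incubated overnight at 37 °C. MIC recorded as the […].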

Assay [5] has as its system Staphylococcus epidermidis. Description: Antibacterial activity against Staphylococcus epidermidis ATCC 700562 after overnight incubation. It counts as functional.
[6] abbreviates: Enterococcus faecium, 987, read-out: MIC.
[7] abbreviates: Enterococcus faecium, 243, read-out: MIC.
Where [8] appears, read: Enterococcus faecium, 820, read-out: MIC.
[9] abbreviates: Enterococcus faecium, 449, read-out: MIC.
Where [10] appears, read: Staphylococcus aureus, 6538P, read-out: MIC.

As to `C=CCOc1ccc2ccccc2c1-c1c(OCC(=O)N[C@H](C)C(=O)N[C@H](CCCNC(=N)N)C(=O)N[C@@H](CC=C)C(=O)OCc2ccccc2)ccc2ccccc12.Cl`, the MIC is 62.5 µg/mL with Enterococcus faecium [1] (setting [6]); 62.5 µg/mL with Enterococcus faecium [2] (setting [7]); 62.5 µg/mL in the assay on Enterococcus faecium [3] (setting [8]); 62.5 µg/mL in the assay on Enterococcus faecium [4] (setting [9]); 5.2 µg/mL with Staphylococcus aureus (setting [10]).

Take `C=CCOc1ccc2ccccc2c1-c1c(OCC(=O)N[C@H](CCCCN)C(=O)N[C@H](CCCNC(=N)N)C(=O)N[C@@H](C)C(=O)OCc2ccccc2)ccc2ccccc12.Cl.Cl`: the MIC in the assay with Enterococcus faecium [1] (setting [6]) is 125 µg/mL; with Enterococcus faecium [2] (setting [7]), 125 µg/mL; in the assay with Enterococcus faecium [3] (setting [8]), 125 µg/mL; with Enterococcus faecium [4] (setting [9]) it was 125 µg/mL; in the assay on Staphylococcus aureus (setting [10]), 7.8 µg/mL.

Turning to `C=CCOc1ccc2ccccc2c1-c1c(OCC(=O)N[C@H](CC=C)C(=O)N[C@H](CCCNC(=N)N)C(=O)N[C@@H](CC=C)C(=O)OCc2ccccc2)ccc2ccccc12.Cl`, the MIC is 125 µg/mL in the assay on Enterococcus faecium [1] (setting [6]); 125 µg/mL with Enterococcus faecium [2] (setting [7]); 62.5 µg/mL in the assay on Enterococcus faecium [3] (setting [8]); 125 µg/mL in the assay with Enterococcus faecium [4] (setting [9]); 15.6 µg/mL with Staphylococcus aureus (setting [10]).

Turning to `C=CCOc1ccc2ccccc2c1-c1c(OCC(=O)N[C@H](CCCCN)C(=O)N[C@H](CCCNC(=N)N)C(=O)N[C@@H](CC=C)C(=O)OCc2cccc3ccccc23)ccc2ccccc12.Cl.Cl`, the MIC was above 125 µg/mL in the assay with Enterococcus faecium [1] (setting [6]); above 125 µg/mL in the assay on Enterococcus faecium [2] (setting [7]); 125 µg/mL in the assay on Enterococcus faecium [3] (setting [8]); 125 µg/mL in the assay with Enterococcus faecium [4] (setting [9]); 15.6 µg/mL in the assay with Staphylococcus aureus (setting [10]).

Take `C=CCOc1ccc2ccccc2c1-c1c(OCC(=O)N[C@H](CCCNC(=N)N)C(=O)OCc2ccccc2)ccc2ccccc12.Cl`: the MIC in the assay on Enterococcus faecium [1] (setting [6]) worked out at 62.5 µg/mL; with Enterococcus faecium [2] (setting [7]) it was 62.5 µg/mL; with Enterococcus faecium [3] (setting [8]), 62.5 µg/mL; with Enterococcus faecium [4] (setting [9]), 62.5 µg/mL; with Staphylococcus aureus (setting [10]) it was 3.3 µg/mL.

Turning to `C=CCOc1ccc2ccccc2c1-c1c(OCC(=O)N[C@H](CCCCN)C(=O)N[C@H](CCCCN)C(=O)N[C@@H](CC=C)C(=O)OCc2ccccc2)ccc2ccccc12.Cl.Cl`, the MIC in the assay on Enterococcus faecium [1] (setting [6]) came out at 125 µg/mL; with Enterococcus faecium [2] (setting [7]), 125 µg/mL; in the assay with Enterococcus faecium [3] (setting [8]), 62.5 µg/mL; with Enterococcus faecium [4] (setting [9]) it was 62.5 µg/mL; with Staphylococcus aureus (setting [10]), 3.9 µg/mL.

For `C=CCOc1ccc2ccccc2c1-c1c(OCC(=O)N[C@H](CCCCN)C(=O)N[C@H](CCCNC(=N)N)C(=O)N[C@@H](Cc2ccccc2)C(=O)OC)ccc2ccccc12.Cl.Cl` (stereo in doubt; 82), the MIC came to 125 µg/mL against Enterococcus faecium [1]; 125 µg/mL against Enterococcus faecium [2]; 125 µg/mL in the assay with Enterococcus faecium [3]; 125 µg/mL in the assay with Enterococcus faecium [4]; 7.8 µg/mL in the assay on Staphylococcus aureus.

`CC(C)CCOc1ccc2ccccc2c1-c1c(OCC(=O)N[C@H](CCCCN)C(=O)N[C@H](CCNC(=N)N)C(=O)N[C@@H](CC(C)C)C(=O)OCc2ccccc2)ccc2ccccc12.Cl.Cl`: the MIC was found to be 52.1 µg/mL in the assay on Enterococcus faecium [1] (setting [6]); 52.1 µg/mL with Enterococcus faecium [2] (setting [7]); 27.8 µg/mL in the assay on Enterococcus faecium [3] (setting [8]); 31.3 µg/mL with Enterococcus faecium [4] (setting [9]); 2.6 µg/mL with Staphylococcus aureus (setting [10]).

Take `CC(C)CCOc1ccc2ccccc2c1-c1c(OCC(=O)N[C@H](CCCNC(=N)N)C(=O)N[C@H](CCCNC(=N)N)C(=O)N[C@@H](CC(C)C)C(=O)OCc2ccccc2)ccc2ccccc12.Cl.Cl`: the MIC in the assay on Enterococcus faecium [1] (setting [6]) is 31.3 µg/mL; in the assay on Enterococcus faecium [2] (setting [7]) it was 62.5 µg/mL; with Enterococcus faecium [3] (setting [8]), 15.6 µg/mL; in the assay on Enterococcus faecium [4] (setting [9]), 31.3 µg/mL; with Staphylococcus aureus (setting [10]) it was 1.95 µg/mL; in assay [5], 19.5 µg/mL.

In the case of `CC(C)CCOc1ccc2ccccc2c1-c1c(OCC(=O)N[C@H](CCCCN)C(=O)N[C@H](CCCN)C(=O)N[C@@H](CC(C)C)C(=O)OCc2ccccc2)ccc2ccccc12.Cl.Cl`, the MIC with Enterococcus faecium [1] (setting [6]) was found to be 62.5 µg/mL; in the assay with Enterococcus faecium [2] (setting [7]), 62.5 µg/mL; in the assay on Enterococcus faecium [3] (setting [8]), 15.6 µg/mL; in the assay on Enterococcus faecium [4] (setting [9]) it was 31.3 µg/mL; with Staphylococcus aureus (setting [10]), 1.95 µg/mL.

Take `C=CCOc1ccc2ccccc2c1-c1c(OCC(=O)N[C@H](CCCNC(=N)N)C(=O)N[C@H](CCCNC(=N)N)C(=O)N[C@@H](CC=C)C(=O)OCc2ccccc2)ccc2ccccc12.Cl.Cl`: the MIC is above 125 µg/mL in the assay on Enterococcus faecium [1] (setting [6]); above 125 µg/mL in the assay on Enterococcus faecium [2] (setting [7]); 125 µg/mL with Enterococcus faecium [3] (setting [8]); 125 µg/mL in the assay on Enterococcus faecium [4] (setting [9]); 31.3 µg/mL in the assay on Staphylococcus aureus (setting [10]).

Take `C=CCOc1ccc2ccccc2c1-c1c(OCC(=O)N[C@H](CC(C)C)C(=O)N[C@H](CCCNC(=N)N)C(=O)N[C@@H](C)C(=O)OCc2ccccc2)ccc2ccccc12.Cl`: the MIC came to 62.5 µg/mL in the assay on Enterococcus faecium [1] (setting [6]); 62.5 µg/mL with Enterococcus faecium [2] (setting [7]); 62.5 µg/mL in the assay with Enterococcus faecium [3] (setting [8]); 62.5 µg/mL with Enterococcus faecium [4] (setting [9]); 5.2 µg/mL with Staphylococcus aureus (setting [10]).

For the compound `C=CCOc1ccc2ccccc2c1-c1c(OCCCC(=O)N[C@H](CCCNC(=N)N)C(=O)OCc2ccccc2)ccc2ccccc12.Cl`, the MIC turned out to be 125 µg/mL in the assay with Enterococcus faecium [1] (setting [6]); 62.5 µg/mL in the assay with Enterococcus faecium [2] (setting [7]); 62.5 µg/mL with Enterococcus faecium [3] (setting [8]); 62.5 µg/mL with Enterococcus faecium [4] (setting [9]); 3.9 µg/mL in the assay on Staphylococcus aureus (setting [10]).
